pIC50: −log10 of the molar value. The source made the active and inactive calls. The rule behind the calls is not given here.
Experiments:
[1] = Toxicity in BALB/c mouse xenografted with human A549/Taxol cells assessed as side effects at 5.7 mg/kg,iv administrated once per week for 3 weeks; assay type: organism-based, A549/TR; details: in vivo, 504 h
Method in brief: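 Nude BALB/c nu/nu mice received subcutaneous human tumour cells into the right flank. Dosing started at mean tumour volume of 100–120 mm3, iv once weekly for 3 weeks; the taxane arm was an equimolar control. Body weight and overt side effects were monitored. Mean ± SEM, n = 8.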

4T1 [2] = assay: Antitumor activity against mouse 4T1 cells xenografted with BALB/c mouse assessed as inhibition of tumor growth at 5.7 mg/kg,iv in presence of compound 6 administrated once per week for 4 weeks; assay type: functional; details: 4T1, 672 h
Method in brief: (§1)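 4T1 cells injected into mammary fat pads of BALB/c mice. Dosing iv once per week for 4 weeks, saline vehicle; single-agent arms were given alone or with the peptide component (5b or 6). Endpoints were body weight, tumour volume, tumour weight, lung metastatic nodule count and lung metastasis score. Mean ± SEM, n = 10; ANOVA and Student's t test.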

4T1 [3] = assay: Antitumor activity against mouse 4T1 cells implanted in BALB/c mouse assessed as decrease in spleen MDSC cells at 5.7 mg/kg,iv measured after 28 days (reference value: 38%); assay type: functional; set-up: scale not given: the % may be the effect or the level left; details: time 28 day
Method in brief: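 Splenocytes taken from 4T1 fat-pad tumor-bearing BALB/c mice after 28 days of tumor growth with weekly iv dosing. Cells stained with anti-CD11b PE and anti-Gr-1 FITC, and the Gr-1+CD11b+ percentage scored by flow cytometry. Eight mice per treated group, five naive. Mean ± SEM.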

4T1 [4] = assay: Antitumor activity against mouse 4T1 cells xenografted with BALB/c mouse assessed as reduction lung metastatic nodules at 5.7 mg/kg,iv in presence of compound 6 administrated once per week for 4 weeks; assay type: functional, organism-based; method in brief: as §1
[5] = Half life in Beagle dog at 4 mg/kg,iv measured upto 24 hrs; assay type: ADME, organism-based, Canis lupus familiaris; details: in vivo
4T1 [6] = assay: Antitumor activity against mouse 4T1 cells implanted in BALB/c mouse assessed as decrease in serum IL-6 level at 5 mg/kg,iv administrated once per week for 4 weeks by ELISA; assay type: functional, organism-based
Method in brief: (§2)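 4T1 fat-pad model in BALB/c mice, iv 5–20 mg/kg once weekly for 4 weeks, with vehicle and naive groups; serum MMP9, TIMP-1, IL-6 and S100A9 measured by mouse ELISA kits.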

NCI-H522 = assay: Antiproliferative activity against human NCI-H522 cells assessed inhibition of cell growth incubated for 72 hrs by SRB assay; assay type: functional, cell-based; details: NCI-H522, 72 h
[7] = Clearance in male rat at 8 mg/kg,iv measured upto 24 hrs; assay type: ADME, organism-based; details: in vivo
Method in brief: (§3)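 Rats were given a single iv injection at 2, 4 or 8 mg/kg. Plasma parent drug and released docetaxel were followed over time. Cmax, Tmax, AUC, MRT, t1/2, CL and Vss were reported for males, females and all animals combined.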

[8] = Tmax in Beagle dog at 1 mg/kg,iv measured upto 24 hrs; assay type: ADME, organism-based, Canis lupus familiaris; details: in vivo
[9] = Drug metabolism in monkey hepatocytes assessed as MDA-205 metabolite formation at 20 uM incubated for 180 mins; assay type: ADME, cell-based, Macaca mulatta, Hepatocyte; details: rhesus monkey, 3 h
[10] = Clearance in male Beagle dog at 1 mg/kg,iv measured upto 24 hrs; assay type: ADME, organism-based, Canis lupus familiaris; details: in vivo
Method in brief: (§4)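 Beagle dogs were given a single iv infusion at 1, 2 or 4 mg/kg. Plasma parent drug and released docetaxel were followed over time. Cmax, Tmax, AUC, MRT, t1/2, CL and Vss were reported by sex and for all dogs combined.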

[11] = Tmax in Beagle dog at 2 mg/kg,iv measured upto 24 hrs; assay type: ADME, organism-based, Canis lupus familiaris; details: in vivo
[12] = MRT (0 to infinity) in male Beagle dog at 2 mg/kg,iv measured upto 24 hrs; assay type: ADME, organism-based, Canis lupus familiaris; details: in vivo
[13] = Cmax in male rat at 2 mg/kg,iv measured upto 24 hrs; assay type: ADME, organism-based; set-up: time < 24 hrs, dose 2 mg/kg, route iv; details: in vivo; method in brief: as §3
[14] = Volume of distribution at steady state in female rat at 8 mg/kg,iv measured upto 24 hrs; assay type: ADME, organism-based; details: in vivo, read-out: Vdss
[15] = Half life in rat at 2 mg/kg,iv measured upto 24 hrs; assay type: ADME, organism-based; details: in vivo
[16] = MRT (0 to infinity) in rat at 4 mg/kg,iv measured upto 24 hrs; assay type: ADME, organism-based; details: in vivo
[17] = Cmax in female Beagle dog at 1 mg/kg,iv measured upto 24 hrs; assay type: ADME, organism-based, Canis lupus familiaris; set-up: dose 1 mg/kg, time < 24 hrs, route iv; details: in vivo; method in brief: as §4
[18] = Prodrug conversion in mouse tumor implanted with mouse 4T1 cells assessed as half life of docetaxel at 4 mg/kg,iv measured upto 72 hrs; assay type: ADME, organism-based, Neoplasm; details: in vivo
[19] = Toxicity in female Sprague-Dawley rat assessed as maximal non-toxic dose at iv administration; assay type: organism-based; details: in vivo, read-out: MNTD
BT-474 = assay: Antiproliferative activity against human BT-474 cells assessed inhibition of cell growth incubated for 72 hrs by SRB assay; assay type: functional, cell-based; details: BT-474, 72 h
Cytochrome P450 2C9 = Cytochrome P450 2C9 (Homo sapiens, UniProt P11712); assay: Inhibition of CYP2C9 in human liver microsomes using probe substrate at 0.1 to 100 uM in presence of NADPH; assay type: ADME, Microsome; details: dose 0.1-100 µM
4T1 [20] = assay: Antitumor activity against mouse 4T1 cells implanted in BALB/c mouse assessed as decrease in serum IL-6 level at 10 mg/kg,iv administrated once per week for 4 weeks by ELISA; assay type: functional, organism-based; method in brief: as §2
[21] = AUC (0-t) in Beagle dog at 2 mg/kg,iv measured upto 24 hrs; assay type: ADME, organism-based, Canis lupus familiaris; set-up: time < 24 hrs, dose 2 mg/kg, route iv; details: in vivo
Method in brief: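 Single iv dose: rats 2, 4 or 8 mg/kg by intravenous injection; Beagle dogs 1, 2 or 4 mg/kg by intravenous infusion. Plasma concentration–time data were analysed by sex and pooled. Reported parameters: Cmax, Tmax, AUC0−t, AUC0−∞, MRT0−∞, t1/2, CL, Vss, given as mean ± SD.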

[22] = Half life in Beagle dog at 1 mg/kg,iv measured upto 24 hrs; assay type: ADME, organism-based, Canis lupus familiaris; details: in vivo
[23] = MRT (0 to infinity) in male Beagle dog at 4 mg/kg,iv measured upto 24 hrs; assay type: ADME, organism-based, Canis lupus familiaris; details: in vivo
4T1 [24] = assay: Antitumor activity against mouse 4T1 cells implanted in BALB/c mouse assessed as decrease in spleen MDSC cells at 20 mg/kg,iv measured after 28 days (reference value: 38%); assay type: functional; set-up: scale not given: the % may be the effect or the level left; details: time 28 day
[25] = Stability in dog plasma assessed as compound remaining at 40 uM incubated for 6 hrs; assay type: ADME, cell-free, Canis lupus familiaris
[26] = MRT (0 to infinity) in female rat at 8 mg/kg,iv measured upto 24 hrs; assay type: ADME, organism-based; details: in vivo
[27] = Prodrug conversion in mouse plasma implanted with mouse 4T1 cells assessed as Cmax of docetaxel at 4 mg/kg,iv measured upto 72 hrs; assay type: ADME, organism-based; set-up: dose 4 mg/kg, time < 72 hrs, route iv; details: in vivo
[28] = MRT (0 to infinity) in male rat at 8 mg/kg,iv measured upto 24 hrs; assay type: ADME, organism-based; details: in vivo
4T1 [29] = assay: Antitumor activity against mouse 4T1 cells implanted in BALB/c mouse assessed as increase in tumor NOD1 expression level at 5 to 20 mg/kg,iv administrated once per week for 4 weeks by western blot assay; assay type: functional, organism-based; details: dose 5-20 mg/kg
Method in brief: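 4T1 fat-pad model in BALB/c mice, iv once weekly for 4 weeks; MMP9, MMP2 and NOD1 in spleen, lung and tumour by western blot, β-actin loading control; bands averaged over five mice per group, representative of two independent experiments.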

[30] = Cmax in rat at 4 mg/kg,iv measured upto 24 hrs; assay type: ADME, organism-based; set-up: dose 4 mg/kg, time < 24 hrs, route iv; details: in vivo; method in brief: as §3

Cytochrome P450 2C9, sequence (P11712 whole entry): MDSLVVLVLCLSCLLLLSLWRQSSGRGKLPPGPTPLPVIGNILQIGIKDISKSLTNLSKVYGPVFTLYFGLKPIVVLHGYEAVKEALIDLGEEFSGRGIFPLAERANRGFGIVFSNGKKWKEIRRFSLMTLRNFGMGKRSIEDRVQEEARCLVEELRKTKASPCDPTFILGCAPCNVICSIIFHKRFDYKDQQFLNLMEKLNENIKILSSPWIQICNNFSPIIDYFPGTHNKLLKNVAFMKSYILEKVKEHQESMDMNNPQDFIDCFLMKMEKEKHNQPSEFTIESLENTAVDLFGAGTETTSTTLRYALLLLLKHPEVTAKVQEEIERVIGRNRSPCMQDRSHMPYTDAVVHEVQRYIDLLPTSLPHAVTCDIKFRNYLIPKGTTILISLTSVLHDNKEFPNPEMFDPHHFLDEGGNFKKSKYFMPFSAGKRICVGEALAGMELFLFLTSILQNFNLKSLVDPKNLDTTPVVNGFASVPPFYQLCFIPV

SMILES: CC(=O)O[C@@]12CO[C@@H]1C[C@H](O)[C@@]1(C)C(=O)[C@H](O)C3=C(C)[C@@H](OC(=O)[C@H](O)[C@@H](NC(=O)OC(C)(C)C)c4ccccc4)C[C@@](O)([C@@H](OC(=O)c4ccccc4)[C@H]21)C3(C)C [DOCETAXEL ANHYDROUS]
- Activity [1]: Non-Toxic
- inhibition in vivo at 5.7 mg/kg (4T1 [2]): 15.4%
- Activity (4T1 [3]): 36.4%
- Activity (4T1 [4]): inactive

SMILES: CC(=O)O[C@@]12CO[C@@H]1C[C@H](O)[C@@]1(C)C(=O)[C@H](O)C3=C(C)[C@@H](OC(=O)[C@H](OC(=O)CCC(=O)NCCCC[C@H](NC(=O)CC[C@@H](NC(=O)[C@H](C)NC(=O)/C=C/c4ccc(F)cc4Cl)C(N)=O)C(=O)O)[C@@H](NC(=O)OC(C)(C)C)c4ccccc4)C[C@@](O)([C@@H](OC(=O)c4ccccc4)[C@H]21)C3(C)C
- half-life [5]: 35.5 min
- Activity (4T1 [6]): Active
- pIC50 (NCI-H522): 7.79
- clearance [7]: 2.55 mL/min/kg
- Tmax [8]: 30 min
- Drug metabolism [9]: Metabolite_Detected
- clearance [10]: 11.7 mL/min/kg
- Tmax [11]: 30 min
- MRT inf [12]: 13.1 min
- Cmax [13]: 15800 ng/mL
- Vd [14]: 0.095 L/kg
- half-life [15]: 7.8 min
- MRT inf [16]: 19.1 min
- Cmax [17]: 4020 ng/mL
- t1/2 [18]: 59 h
- NOAEL [19]: 2 mg/kg
- pIC50 (BT-474): 7.79
- inhibition (INH) (Cytochrome P450 2C9): Not Active
- Activity (4T1 [20]): Active
- AUC(0-t) at 24 h [21]: 5900 ng·h/mL
- half-life [22]: 21.3 min
- MRT inf [23]: 16.5 min
- Activity (4T1 [24]): 10.1%
- Stability [25]: Stable
- MRT inf [26]: 28.2 min
- Cmax [27]: 43.3 µM
- MRT inf [28]: 37.9 min
- Activity (4T1 [29]): inactive
- Cmax [30]: 34200 ng/mL
